Results reported in ChEMBL document CHEMBL4138171, “Design, synthesis and biological evaluation of novel aryldiketo acids with enhanced antibacterial activity against multidrug resistant bacterial strains” (Eur J Med Chem, 2018).

test system: Enterococcus faecalis; assay: Antibacterial activity against Enterococcus faecalis NCTC 12697 after 16 hrs by microdilution method; format: functional; details: NCTC 12697, 16 h
How it was run: (§1)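 Broth microdilution in cation-adjusted Mueller-Hinton broth (20 mg/l Ca2+, 10 mg/L Mg2+), inoculum 5×10^5 CFU/mL. Compounds from DMSO stocks, final DMSO <1%, tested over 0.12–128 µg/ml. Incubated 37 °C and read visually after 16 h. MIC is the lowest concentration with no visible growth, determined at least twice and converted to µmol/L.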

SMILES	MIC
Cc1ccccc1C(=O)/C=C(\O)C(=O)O	> 128 µg/mL
CN1CCN(c2ccc(C(=O)/C=C(\O)C(=O)O)cc2)CC1	> 128 µg/mL
O=C(O)/C(O)=C/C(=O)c1ccc(N2CCCC2)cc1	> 128 µg/mL
O=C(O)/C(O)=C/C(=O)c1ccc2c(c1)CCCC2	260 µM
Cc1cc(C(=O)/C=C(\O)C(=O)O)cc(C)c1O	> 128 µg/mL
O=C(O)/C(O)=C/C(=O)c1ccc(-n2ccnc2)cc1	496 µM
Cc1cccc(C(=O)/C=C(\O)C(=O)O)c1	> 128 µg/mL
Cc1cc(C)c(C(=O)/C=C(\O)C(=O)O)cc1C	> 128 µg/mL

test system: Bacillus subtilis; assay: Antibacterial activity against Bacillus subtilis NCTC 10400 after 16 hrs by microdilution method; format: functional; details: NCTC 10400, 16 h; how it was run: as §1

SMILES	MIC
Cc1ccccc1C(=O)/C=C(\O)C(=O)O	> 128 µg/mL
CN1CCN(c2ccc(C(=O)/C=C(\O)C(=O)O)cc2)CC1	> 128 µg/mL
O=C(O)/C(O)=C/C(=O)c1ccc(N2CCCC2)cc1	> 128 µg/mL
O=C(O)/C(O)=C/C(=O)c1ccc2c(c1)CCCC2	> 128 µg/mL
Cc1cc(C(=O)/C=C(\O)C(=O)O)cc(C)c1O	> 128 µg/mL
O=C(O)/C(O)=C/C(=O)c1ccc(-n2ccnc2)cc1	496 µM
Cc1cccc(C(=O)/C=C(\O)C(=O)O)c1	> 128 µg/mL
Cc1cc(C)c(C(=O)/C=C(\O)C(=O)O)cc1C	> 128 µg/mL

test system: Staphylococcus aureus; assay: Antibacterial activity against methicillin-sensitive Staphylococcus aureus NCTC 12981 after 16 hrs by microdilution method; format: functional; details: NCTC 12981, 16 h; how it was run: as §1

SMILES	MIC
Cc1ccccc1C(=O)/C=C(\O)C(=O)O	> 128 µg/mL
CN1CCN(c2ccc(C(=O)/C=C(\O)C(=O)O)cc2)CC1	> 128 µg/mL
O=C(O)/C(O)=C/C(=O)c1ccc(N2CCCC2)cc1	> 128 µg/mL
O=C(O)/C(O)=C/C(=O)c1ccc2c(c1)CCCC2	> 128 µg/mL
Cc1cc(C(=O)/C=C(\O)C(=O)O)cc(C)c1O	> 128 µg/mL
O=C(O)/C(O)=C/C(=O)c1ccc(-n2ccnc2)cc1	> 128 µg/mL
Cc1cccc(C(=O)/C=C(\O)C(=O)O)c1	> 128 µg/mL
Cc1cc(C)c(C(=O)/C=C(\O)C(=O)O)cc1C	> 128 µg/mL

test system: Staphylococcus aureus; assay: Antibacterial activity against methicillin-resistant Staphylococcus aureus NCTC 13373 after 16 hrs by microdilution method; format: functional; details: NCTC 13373, 16 h
How it was run: (§2)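 Broth microdilution in cation-adjusted Mueller-Hinton broth (20 mg/l Ca2+, 10 mg/L Mg2+), inoculum 5×10^5 CFU/mL. Compounds in DMSO, solvent under 1% in well, tested over 0.12-128 µg/ml. […] Each determined at least twice; values converted to µmol/L.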

SMILES	MIC
Cc1ccccc1C(=O)/C=C(\O)C(=O)O	> 128 µg/mL
CN1CCN(c2ccc(C(=O)/C=C(\O)C(=O)O)cc2)CC1	> 128 µg/mL
O=C(O)/C(O)=C/C(=O)c1ccc(N2CCCC2)cc1	> 128 µg/mL
O=C(O)/C(O)=C/C(=O)c1ccc2c(c1)CCCC2	> 128 µg/mL
Cc1cc(C(=O)/C=C(\O)C(=O)O)cc(C)c1O	> 128 µg/mL
O=C(O)/C(O)=C/C(=O)c1ccc(-n2ccnc2)cc1	248 µM
Cc1cccc(C(=O)/C=C(\O)C(=O)O)c1	> 128 µg/mL
Cc1cc(C)c(C(=O)/C=C(\O)C(=O)O)cc1C	> 128 µg/mL

test system: Staphylococcus aureus; assay: Antibacterial activity against Norfloxacin-resistant Staphylococcus aureus 1199B over-expressing NorA after 16 hrs by microdilution method; format: functional; details: not given; how it was run: as §2

SMILES	MIC
Cc1ccccc1C(=O)/C=C(\O)C(=O)O	> 128 µg/mL
CN1CCN(c2ccc(C(=O)/C=C(\O)C(=O)O)cc2)CC1	> 128 µg/mL
O=C(O)/C(O)=C/C(=O)c1ccc(N2CCCC2)cc1	> 128 µg/mL
O=C(O)/C(O)=C/C(=O)c1ccc2c(c1)CCCC2	520 µM
Cc1cc(C(=O)/C=C(\O)C(=O)O)cc(C)c1O	> 128 µg/mL
O=C(O)/C(O)=C/C(=O)c1ccc(-n2ccnc2)cc1	124 µM
Cc1cccc(C(=O)/C=C(\O)C(=O)O)c1	> 128 µg/mL
Cc1cc(C)c(C(=O)/C=C(\O)C(=O)O)cc1C	> 128 µg/mL

test system: Staphylococcus aureus; assay: Antibacterial activity against erythromycin-resistant Staphylococcus aureus RN4220 after 16 hrs by microdilution method; format: functional; details: RN4220, 16 h; how it was run: as §2

SMILES	MIC
Cc1ccccc1C(=O)/C=C(\O)C(=O)O	> 128 µg/mL
CN1CCN(c2ccc(C(=O)/C=C(\O)C(=O)O)cc2)CC1	> 128 µg/mL
O=C(O)/C(O)=C/C(=O)c1ccc(N2CCCC2)cc1	> 128 µg/mL
O=C(O)/C(O)=C/C(=O)c1ccc2c(c1)CCCC2	> 128 µg/mL
Cc1cc(C(=O)/C=C(\O)C(=O)O)cc(C)c1O	> 128 µg/mL
O=C(O)/C(O)=C/C(=O)c1ccc(-n2ccnc2)cc1	> 128 µg/mL
Cc1cccc(C(=O)/C=C(\O)C(=O)O)c1	> 128 µg/mL
Cc1cc(C)c(C(=O)/C=C(\O)C(=O)O)cc1C	> 128 µg/mL

test system: Staphylococcus aureus; assay: Antibacterial activity against Staphylococcus aureus EMRSA-15 after 16 hrs by microdilution method; format: functional; details: EMRSA-15, 16 h; how it was run: as §1

SMILES	MIC
Cc1ccccc1C(=O)/C=C(\O)C(=O)O	> 128 µg/mL
CN1CCN(c2ccc(C(=O)/C=C(\O)C(=O)O)cc2)CC1	> 128 µg/mL
O=C(O)/C(O)=C/C(=O)c1ccc(N2CCCC2)cc1	> 128 µg/mL
O=C(O)/C(O)=C/C(=O)c1ccc2c(c1)CCCC2	520 µM
Cc1cc(C(=O)/C=C(\O)C(=O)O)cc(C)c1O	> 128 µg/mL
O=C(O)/C(O)=C/C(=O)c1ccc(-n2ccnc2)cc1	> 128 µg/mL
Cc1cccc(C(=O)/C=C(\O)C(=O)O)c1	> 128 µg/mL
Cc1cc(C)c(C(=O)/C=C(\O)C(=O)O)cc1C	> 128 µg/mL

test system: Staphylococcus aureus; assay: Antibacterial activity against tetracycline/methicillin-resistant Staphylococcus aureus XU212 after 16 hrs by microdilution method; format: functional; details: XU212, 16 h; how it was run: as §2

SMILES	MIC
Cc1ccccc1C(=O)/C=C(\O)C(=O)O	> 128 µg/mL
CN1CCN(c2ccc(C(=O)/C=C(\O)C(=O)O)cc2)CC1	> 128 µg/mL
O=C(O)/C(O)=C/C(=O)c1ccc(N2CCCC2)cc1	> 128 µg/mL
O=C(O)/C(O)=C/C(=O)c1ccc2c(c1)CCCC2	> 128 µg/mL
Cc1cc(C(=O)/C=C(\O)C(=O)O)cc(C)c1O	> 128 µg/mL
O=C(O)/C(O)=C/C(=O)c1ccc(-n2ccnc2)cc1	496 µM
Cc1cccc(C(=O)/C=C(\O)C(=O)O)c1	> 128 µg/mL
Cc1cc(C)c(C(=O)/C=C(\O)C(=O)O)cc1C	> 128 µg/mL

test system: Escherichia coli; assay: Antibacterial activity against Escherichia coli NCTC 12241 after 16 hrs by microdilution method; format: functional; details: NCTC 12241, 16 h; how it was run: as §1

SMILES	MIC
Cc1ccccc1C(=O)/C=C(\O)C(=O)O	> 128 µg/mL
CN1CCN(c2ccc(C(=O)/C=C(\O)C(=O)O)cc2)CC1	> 128 µg/mL
O=C(O)/C(O)=C/C(=O)c1ccc(N2CCCC2)cc1	> 128 µg/mL
O=C(O)/C(O)=C/C(=O)c1ccc2c(c1)CCCC2	> 128 µg/mL
Cc1cc(C(=O)/C=C(\O)C(=O)O)cc(C)c1O	> 128 µg/mL
O=C(O)/C(O)=C/C(=O)c1ccc(-n2ccnc2)cc1	> 128 µg/mL
Cc1cccc(C(=O)/C=C(\O)C(=O)O)c1	> 128 µg/mL
Cc1cc(C)c(C(=O)/C=C(\O)C(=O)O)cc1C	> 128 µg/mL
